Assay results as given in ChEMBL document CHEMBL4689842, “EUbOPEN Chemogenomics Library wave 1” (2021).

System: HEK-293T
Test: Multiplex assay against HEK293T;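 as to Population Tubulin-Different-Phenotype (%): share of the cells with healthy nuclei that show this phenotype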
Assay type: toxicity, cell-based
Conditions: human
Outline: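 Tubulin, mitochondrial-mass and membrane-permeability phenotypes are per cents of healthy-nucleus cells. Cells were gated by CellPathfinder machine learning into Hoechst high-intensity objects or normal cells, normal cells into healthy, pyknosed or fragmented nuclei, and pyknosed cells into mitotic or apoptotic. Before that, live cells stained at seeding with Hoechst33342, BioTracker Green Microtubule Cytoskeleton Dye, MitoTracker Red and Annexin V Alexa Fluor 680 were imaged on a CQ1 microscope at 37°C and 5% CO2 after compound addition.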

[1] = 12 h, 1 µM, compound concentration 1 uM, replicate 1
[2] = 12 h, 1 µM, compound concentration 1 uM, replicate 2
[3] = 12 h, 10 µM, compound concentration 10 uM, replicate 1
[4] = 12 h, 10 µM, compound concentration 10 uM, replicate 2
[5] = 24 h, 1 µM, compound concentration 1 uM, replicate 1
[6] = 24 h, 1 µM, compound concentration 1 uM, replicate 2
[7] = 24 h, 10 µM, compound concentration 10 uM, replicate 1
[8] = 24 h, 10 µM, compound concentration 10 uM, replicate 2
[9] = 48 h, 1 µM, compound concentration 1 uM, replicate 1
[10] = 48 h, 1 µM, compound concentration 1 uM, replicate 2
[11] = 48 h, 10 µM, compound concentration 10 uM, replicate 1
[12] = 48 h, 10 µM, compound concentration 10 uM, replicate 2

SMILES: Cn1cc(-c2[nH]c3cc(NC(=O)[C@H](N)C4CCCCC4)cc4c3c2C=NNC4=O)cn1
- Population Apoptotic (%) [1]: 40%
- Population Fragmented Nuclei (%) [1]: 10%
- Population Healthy Nuclei (%) [1]: 26%
- Population Hoechst High Intensity Objects (%) [1]: 14%
- Population Membrane Permeable-Phenotype (%) [1]: 10%
- Population Mitochondria Different-Phenotype (%) [1]: 71%
- Population Mitotic Cells (%) [1]: 60%
- Population Normal (%) [1]: 85%
- Population Pyknosed Nuclei (%) [1]: 62%
- Population Tubulin-Different-Phenotype (%) [1]: 42%
- Total Cell Count [1]: 344
- Population Apoptotic (%) [2]: 17%
- Population Fragmented Nuclei (%) [2]: 6%
- Population Healthy Nuclei (%) [2]: 28%
- Population Hoechst High Intensity Objects (%) [2]: 6%
- Population Membrane Permeable-Phenotype (%) [2]: 11%
- Population Mitochondria Different-Phenotype (%) [2]: 7%
- Population Mitotic Cells (%) [2]: 82%
- Population Normal (%) [2]: 93%
- Population Pyknosed Nuclei (%) [2]: 65%
- Population Tubulin-Different-Phenotype (%) [2]: 25%
- Total Cell Count [2]: 259
- Population Apoptotic (%) [3]: 64%
- Population Fragmented Nuclei (%) [3]: 15%
- Population Healthy Nuclei (%) [3]: 24%
- Population Hoechst High Intensity Objects (%) [3]: 17%
- Population Membrane Permeable-Phenotype (%) [3]: 10%
- Population Mitochondria Different-Phenotype (%) [3]: 82%
- Population Mitotic Cells (%) [3]: 35%
- Population Normal (%) [3]: 82%
- Population Pyknosed Nuclei (%) [3]: 60%
- Population Tubulin-Different-Phenotype (%) [3]: 62%
- Total Cell Count [3]: 329
- Population Apoptotic (%) [4]: 42%
- Population Fragmented Nuclei (%) [4]: 6%
- Population Healthy Nuclei (%) [4]: 17%
- Population Hoechst High Intensity Objects (%) [4]: 6%
- Population Membrane Permeable-Phenotype (%) [4]: 6%
- Population Mitochondria Different-Phenotype (%) [4]: 46%
- Population Mitotic Cells (%) [4]: 57%
- Population Normal (%) [4]: 93%
- Population Pyknosed Nuclei (%) [4]: 75%
- Population Tubulin-Different-Phenotype (%) [4]: 66%
- Total Cell Count [4]: 180
- Population Apoptotic (%) [5]: 41%
- Population Fragmented Nuclei (%) [5]: 13%
- Population Healthy Nuclei (%) [5]: 20%
- Population Hoechst High Intensity Objects (%) [5]: 19%
- Population Membrane Permeable-Phenotype (%) [5]: 5%
- Population Mitochondria Different-Phenotype (%) [5]: 62%
- Population Mitotic Cells (%) [5]: 58%
- Population Normal (%) [5]: 80%
- Population Pyknosed Nuclei (%) [5]: 65%
- Population Tubulin-Different-Phenotype (%) [5]: 68%
- Total Cell Count [5]: 330
- Population Apoptotic (%) [6]: 40%
- Population Fragmented Nuclei (%) [6]: 6%
- Population Healthy Nuclei (%) [6]: 26%
- Population Hoechst High Intensity Objects (%) [6]: 9%
- Population Membrane Permeable-Phenotype (%) [6]: 14%
- Population Mitochondria Different-Phenotype (%) [6]: 19%
- Population Mitotic Cells (%) [6]: 59%
- Population Normal (%) [6]: 90%
- Population Pyknosed Nuclei (%) [6]: 67%
- Population Tubulin-Different-Phenotype (%) [6]: 53%
- Total Cell Count [6]: 263
- Population Apoptotic (%) [7]: 74%
- Population Fragmented Nuclei (%) [7]: 17%
- Population Healthy Nuclei (%) [7]: 13%
- Population Hoechst High Intensity Objects (%) [7]: 17%
- Population Membrane Permeable-Phenotype (%) [7]: 14%
- Population Mitochondria Different-Phenotype (%) [7]: 97%
- Population Mitotic Cells (%) [7]: 25%
- Population Normal (%) [7]: 82%
- Population Pyknosed Nuclei (%) [7]: 69%
- Population Tubulin-Different-Phenotype (%) [7]: 82%
- Total Cell Count [7]: 311
- Population Apoptotic (%) [8]: 72%
- Population Fragmented Nuclei (%) [8]: 6%
- Population Healthy Nuclei (%) [8]: 6%
- Population Hoechst High Intensity Objects (%) [8]: 12%
- Population Membrane Permeable-Phenotype (%) [8]: 0%
- Population Mitochondria Different-Phenotype (%) [8]: 70%
- Population Mitotic Cells (%) [8]: 27%
- Population Normal (%) [8]: 87%
- Population Pyknosed Nuclei (%) [8]: 86%
- Population Tubulin-Different-Phenotype (%) [8]: 70%
- Total Cell Count [8]: 175
- Population Apoptotic (%) [9]: 36%
- Population Fragmented Nuclei (%) [9]: 22%
- Population Healthy Nuclei (%) [9]: 5%
- Population Hoechst High Intensity Objects (%) [9]: 23%
- Population Membrane Permeable-Phenotype (%) [9]: 6%
- Population Mitochondria Different-Phenotype (%) [9]: 46%
- Population Mitotic Cells (%) [9]: 63%
- Population Normal (%) [9]: 76%
- Population Pyknosed Nuclei (%) [9]: 71%
- Population Tubulin-Different-Phenotype (%) [9]: 60%
- Total Cell Count [9]: 373
- Population Apoptotic (%) [10]: 52%
- Population Fragmented Nuclei (%) [10]: 10%
- Population Healthy Nuclei (%) [10]: 14%
- Population Hoechst High Intensity Objects (%) [10]: 17%
- Population Membrane Permeable-Phenotype (%) [10]: 17%
- Population Mitochondria Different-Phenotype (%) [10]: 20%
- Population Mitotic Cells (%) [10]: 47%
- Population Normal (%) [10]: 82%
- Population Pyknosed Nuclei (%) [10]: 75%
- Population Tubulin-Different-Phenotype (%) [10]: 64%
- Total Cell Count [10]: 278
- Population Apoptotic (%) [11]: 72%
- Population Fragmented Nuclei (%) [11]: 20%
- Population Healthy Nuclei (%) [11]: 3%
- Population Hoechst High Intensity Objects (%) [11]: 20%
- Population Membrane Permeable-Phenotype (%) [11]: 11%
- Population Mitochondria Different-Phenotype (%) [11]: 77%
- Population Mitotic Cells (%) [11]: 27%
- Population Normal (%) [11]: 79%
- Population Pyknosed Nuclei (%) [11]: 76%
- Population Tubulin-Different-Phenotype (%) [11]: 66%
- Total Cell Count [11]: 331
- Population Apoptotic (%) [12]: 89%
- Population Fragmented Nuclei (%) [12]: 5%
- Population Healthy Nuclei (%) [12]: 1%
- Population Hoechst High Intensity Objects (%) [12]: 15%
- Population Membrane Permeable-Phenotype (%) [12]: 0%
- Population Mitochondria Different-Phenotype (%) [12]: 66%
- Population Mitotic Cells (%) [12]: 10%
- Population Normal (%) [12]: 84%
- Population Pyknosed Nuclei (%) [12]: 92%
- Total Cell Count [12]: 179
